Values belong to the molecule of their own block, whether it stands above or below them.
What was measured:
[1] = biological target: T1, 5-hydroxytryptamine receptor 2B (Homo sapiens, UniProt P41595); assay: Antagonist activity at 5-HT2B receptor (unknown origin) expressed in CHO-K1 cells assessed as calcium flux at 1 uM after 60 mins by FLIPR assay; type: functional, cell-based
Method in brief: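 CHO-K1 cells stably expressing 5-HT2B receptor, antagonist mode, calcium flux read-out. Compounds screened at 10 μM and 1 μM; dose-response curves run for compounds active in the screen to give IC50.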

[2] = biological target: T2, 5-hydroxytryptamine receptor 1A (Homo sapiens, UniProt P08908); assay: Displacement of [3H]8-OH-DPAT from 5-HT1A receptor (unknown origin) after 1.5 hrs by microbeta scintillation counting method
T2 sequence (P08908 whole entry): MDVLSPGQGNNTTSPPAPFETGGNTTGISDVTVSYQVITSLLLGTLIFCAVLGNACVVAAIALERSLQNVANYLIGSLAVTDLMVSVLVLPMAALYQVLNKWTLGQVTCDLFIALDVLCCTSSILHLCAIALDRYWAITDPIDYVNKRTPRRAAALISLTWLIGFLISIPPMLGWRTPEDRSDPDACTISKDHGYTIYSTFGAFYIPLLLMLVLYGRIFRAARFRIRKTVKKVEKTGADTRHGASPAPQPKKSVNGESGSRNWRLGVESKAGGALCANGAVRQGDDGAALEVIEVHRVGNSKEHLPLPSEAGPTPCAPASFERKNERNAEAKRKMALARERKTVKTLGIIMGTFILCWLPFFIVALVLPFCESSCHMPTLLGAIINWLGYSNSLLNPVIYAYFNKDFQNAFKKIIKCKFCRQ

[3] = biological target: 5-hydroxytryptamine receptor 7 (Homo sapiens, UniProt P34969); assay: Displacement of [3H]LSD from 5-HT7A receptor (unknown origin) after 1.5 hrs by microbeta scintillation counting method
[4] = biological target: 5-hydroxytryptamine receptor 5A (Homo sapiens, UniProt P47898); assay: Displacement of [3H]LSD from 5-HT5A receptor (unknown origin) after 1.5 hrs by microbeta scintillation counting method
[5] = biological target: T3, 5-hydroxytryptamine receptor 2C (Homo sapiens, UniProt P28335); assay: Displacement of [3H]LSD from 5-HT2C receptor (unknown origin) after 1.5 hrs by microbeta scintillation counting method
T3 sequence (P28335 whole entry): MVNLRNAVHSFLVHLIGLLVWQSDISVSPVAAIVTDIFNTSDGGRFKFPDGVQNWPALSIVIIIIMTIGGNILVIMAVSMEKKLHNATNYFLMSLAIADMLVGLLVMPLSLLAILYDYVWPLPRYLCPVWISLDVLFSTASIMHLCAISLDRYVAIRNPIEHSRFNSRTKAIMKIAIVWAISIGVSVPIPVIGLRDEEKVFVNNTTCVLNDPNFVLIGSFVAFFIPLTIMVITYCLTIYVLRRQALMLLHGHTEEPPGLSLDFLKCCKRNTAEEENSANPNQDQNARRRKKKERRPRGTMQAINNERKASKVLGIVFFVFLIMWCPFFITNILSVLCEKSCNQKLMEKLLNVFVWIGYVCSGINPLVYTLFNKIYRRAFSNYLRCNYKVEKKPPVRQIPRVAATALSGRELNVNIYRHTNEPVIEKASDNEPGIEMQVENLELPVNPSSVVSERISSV

[6] = biological target: 5-hydroxytryptamine receptor 2A (Homo sapiens, UniProt P28223); assay: Displacement of [3H]Ketanserin from 5-HT2A receptor (unknown origin) after 1.5 hrs by microbeta scintillation counting method
[7] = biological target: T4, 5-hydroxytryptamine receptor 3A (Homo sapiens, UniProt P46098); assay: Displacement of [3H]LY278584 from 5-HT3 receptor (unknown origin) after 1.5 hrs by microbeta scintillation counting method
T4 sequence (P46098 whole entry): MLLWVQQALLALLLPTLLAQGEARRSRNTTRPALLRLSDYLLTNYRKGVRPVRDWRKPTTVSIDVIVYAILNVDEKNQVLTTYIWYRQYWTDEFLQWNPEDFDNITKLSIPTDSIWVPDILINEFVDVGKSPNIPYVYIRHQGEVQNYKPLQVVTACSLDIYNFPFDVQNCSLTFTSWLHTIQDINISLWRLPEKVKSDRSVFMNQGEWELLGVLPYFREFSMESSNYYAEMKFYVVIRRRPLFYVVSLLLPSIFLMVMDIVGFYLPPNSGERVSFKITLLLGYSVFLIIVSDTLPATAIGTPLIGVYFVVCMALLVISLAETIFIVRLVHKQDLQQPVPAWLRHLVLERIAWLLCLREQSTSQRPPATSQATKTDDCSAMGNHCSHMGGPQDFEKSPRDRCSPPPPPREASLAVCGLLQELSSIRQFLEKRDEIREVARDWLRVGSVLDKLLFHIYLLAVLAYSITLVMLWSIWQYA

[8] = biological target: 5-hydroxytryptamine receptor 6 (Homo sapiens, UniProt P50406); assay: Displacement of [3H]LSD from 5-HT6 receptor (unknown origin) after 1.5 hrs by microbeta scintillation counting method
[9] = biological target: 5-hydroxytryptamine receptor 1E (Homo sapiens, UniProt P28566); assay: Displacement of [3H]-5-HT from 5-HT1E receptor (unknown origin) after 1.5 hrs by microbeta scintillation counting method
[10] = biological target: T1, 5-hydroxytryptamine receptor 2B; assay: Displacement of [3H]LSD from 5-HT2B receptor (unknown origin) after 1.5 hrs by microbeta scintillation counting method
[11] = biological target: 5-hydroxytryptamine receptor 1D (Homo sapiens, UniProt P28221); assay: Displacement of [3H][…] from 5-HT1D receptor (unknown origin) after 1.5 hrs by microbeta scintillation counting method
[12] = biological target: 5-hydroxytryptamine receptor 1B (Homo sapiens, UniProt P28222); assay: Displacement of [3H][…] from 5-HT1B receptor (unknown origin) after 1.5 hrs by microbeta scintillation counting method
[13] = system: Rattus norvegicus; assay: Acute toxicity in Sprague-Dawley rat at 500 mg/kg, po; type: organism-based; details: in vivo
[14] = system: Rattus norvegicus; assay: Inhibition of visceral hypersensitivity in Sprague-Dawley rat model of IBS assessed as […] by measuring lifting of pelvic structure and arching of body at 30 mg/kg, po by colorectal distention test; type: functional
Method in brief: (§1)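 Rat IBS model induced by TNBS injection, then chronic unpredictable mild stress; colon histology checked by HE staining. Compound given orally at 30 mg/kg. Visceral sensitivity scored by abdominal withdrawal reflex, with pain thresholds in mmHg at scores 3 and 4. Compared with control rats; % inhibition derived from thresholds.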

[15] = biological target: Voltage-gated inwardly rectifying potassium channel KCNH2 (Homo sapiens, UniProt Q12809); assay: Inhibition of human ERG channel by patch clamp assay
[16] = system: Rattus norvegicus; assay: Inhibition of visceral hypersensitivity in Sprague-Dawley rat model of IBS assessed as […] by measuring abdominal contraction at 30 mg/kg, po by colorectal distention test; type: functional; details: Abdomen; method in brief: as §1

T1 sequence (P41595 whole entry): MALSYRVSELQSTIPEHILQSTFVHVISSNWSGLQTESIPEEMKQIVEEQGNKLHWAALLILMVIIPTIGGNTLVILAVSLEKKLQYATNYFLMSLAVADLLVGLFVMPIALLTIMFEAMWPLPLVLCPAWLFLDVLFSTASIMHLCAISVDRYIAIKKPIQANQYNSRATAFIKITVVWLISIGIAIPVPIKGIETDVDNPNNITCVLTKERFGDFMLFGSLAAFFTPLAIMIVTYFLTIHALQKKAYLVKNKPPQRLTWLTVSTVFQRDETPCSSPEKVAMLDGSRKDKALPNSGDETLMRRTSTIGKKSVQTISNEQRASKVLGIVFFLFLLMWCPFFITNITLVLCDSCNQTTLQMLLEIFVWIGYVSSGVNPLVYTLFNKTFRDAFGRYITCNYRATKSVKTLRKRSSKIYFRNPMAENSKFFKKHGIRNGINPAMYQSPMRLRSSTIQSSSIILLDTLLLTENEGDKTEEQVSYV
Chain of 5-hydroxytryptamine receptor 1B (P28222 whole entry): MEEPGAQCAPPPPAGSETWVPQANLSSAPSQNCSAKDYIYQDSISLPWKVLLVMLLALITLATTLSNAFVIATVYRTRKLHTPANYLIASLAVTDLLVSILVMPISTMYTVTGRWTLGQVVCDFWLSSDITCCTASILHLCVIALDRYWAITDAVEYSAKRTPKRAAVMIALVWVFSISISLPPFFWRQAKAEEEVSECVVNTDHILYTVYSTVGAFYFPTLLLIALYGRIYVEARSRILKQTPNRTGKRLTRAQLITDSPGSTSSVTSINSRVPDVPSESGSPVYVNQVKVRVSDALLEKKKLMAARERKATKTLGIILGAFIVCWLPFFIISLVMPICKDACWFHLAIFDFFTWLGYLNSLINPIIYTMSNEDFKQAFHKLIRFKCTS
Chain of 5-hydroxytryptamine receptor 1D (P28221 whole entry): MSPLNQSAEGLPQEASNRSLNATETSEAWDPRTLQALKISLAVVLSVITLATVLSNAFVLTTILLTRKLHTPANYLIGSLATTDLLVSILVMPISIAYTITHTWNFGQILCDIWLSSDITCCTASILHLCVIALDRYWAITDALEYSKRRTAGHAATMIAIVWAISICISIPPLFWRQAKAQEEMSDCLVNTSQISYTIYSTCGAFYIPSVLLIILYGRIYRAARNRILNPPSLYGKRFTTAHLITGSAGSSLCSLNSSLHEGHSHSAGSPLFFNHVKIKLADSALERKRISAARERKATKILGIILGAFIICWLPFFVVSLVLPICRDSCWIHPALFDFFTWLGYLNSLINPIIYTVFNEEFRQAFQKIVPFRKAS
Chain of 5-hydroxytryptamine receptor 5A (P47898 whole entry): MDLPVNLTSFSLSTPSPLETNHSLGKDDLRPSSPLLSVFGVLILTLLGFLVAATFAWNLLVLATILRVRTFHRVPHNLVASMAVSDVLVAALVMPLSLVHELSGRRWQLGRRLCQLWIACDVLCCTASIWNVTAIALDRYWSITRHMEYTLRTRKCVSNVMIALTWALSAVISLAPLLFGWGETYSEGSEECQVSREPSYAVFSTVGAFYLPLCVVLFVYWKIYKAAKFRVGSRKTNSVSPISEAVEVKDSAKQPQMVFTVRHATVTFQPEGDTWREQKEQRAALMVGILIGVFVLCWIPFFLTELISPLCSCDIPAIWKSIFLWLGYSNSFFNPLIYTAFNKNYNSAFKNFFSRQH
Chain of 5-hydroxytryptamine receptor 2A (P28223 whole entry): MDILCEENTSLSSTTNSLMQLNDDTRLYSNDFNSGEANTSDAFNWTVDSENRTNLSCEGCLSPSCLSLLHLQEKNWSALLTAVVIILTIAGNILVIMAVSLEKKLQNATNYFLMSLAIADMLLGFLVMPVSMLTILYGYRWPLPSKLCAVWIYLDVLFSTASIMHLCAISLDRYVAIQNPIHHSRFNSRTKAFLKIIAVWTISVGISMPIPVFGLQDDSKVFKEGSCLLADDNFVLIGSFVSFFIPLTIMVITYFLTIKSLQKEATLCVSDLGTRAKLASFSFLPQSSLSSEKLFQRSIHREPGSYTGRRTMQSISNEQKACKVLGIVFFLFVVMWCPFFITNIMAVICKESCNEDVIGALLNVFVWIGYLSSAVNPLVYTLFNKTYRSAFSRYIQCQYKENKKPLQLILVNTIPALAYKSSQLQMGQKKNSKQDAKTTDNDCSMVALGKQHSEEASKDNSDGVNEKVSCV
Chain of 5-hydroxytryptamine receptor 6 (P50406 whole entry): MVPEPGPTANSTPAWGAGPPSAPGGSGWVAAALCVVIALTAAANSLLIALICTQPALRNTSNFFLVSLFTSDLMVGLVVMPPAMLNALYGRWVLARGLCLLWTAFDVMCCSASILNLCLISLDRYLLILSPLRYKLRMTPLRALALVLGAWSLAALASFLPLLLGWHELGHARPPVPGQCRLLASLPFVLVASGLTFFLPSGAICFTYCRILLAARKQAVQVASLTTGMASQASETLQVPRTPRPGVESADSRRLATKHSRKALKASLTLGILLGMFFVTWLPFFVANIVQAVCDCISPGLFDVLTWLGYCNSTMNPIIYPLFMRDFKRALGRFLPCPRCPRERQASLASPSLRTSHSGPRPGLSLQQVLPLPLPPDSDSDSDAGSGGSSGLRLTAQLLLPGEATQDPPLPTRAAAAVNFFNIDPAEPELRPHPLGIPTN
Chain of 5-hydroxytryptamine receptor 7 (P34969 whole entry): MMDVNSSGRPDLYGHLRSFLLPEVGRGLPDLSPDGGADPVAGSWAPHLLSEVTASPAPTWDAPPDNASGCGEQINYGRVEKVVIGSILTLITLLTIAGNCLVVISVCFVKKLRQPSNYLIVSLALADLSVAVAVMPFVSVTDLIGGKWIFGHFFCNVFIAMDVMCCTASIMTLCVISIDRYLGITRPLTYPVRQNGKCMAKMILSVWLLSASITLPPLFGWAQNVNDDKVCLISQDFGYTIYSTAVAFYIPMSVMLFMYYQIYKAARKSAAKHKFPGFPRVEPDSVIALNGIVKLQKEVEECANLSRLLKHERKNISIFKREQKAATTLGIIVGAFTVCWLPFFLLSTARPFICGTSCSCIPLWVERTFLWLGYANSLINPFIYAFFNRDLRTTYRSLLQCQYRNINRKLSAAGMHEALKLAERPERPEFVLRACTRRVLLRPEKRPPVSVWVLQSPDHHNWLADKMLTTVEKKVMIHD
Chain of 5-hydroxytryptamine receptor 1E (P28566 whole entry): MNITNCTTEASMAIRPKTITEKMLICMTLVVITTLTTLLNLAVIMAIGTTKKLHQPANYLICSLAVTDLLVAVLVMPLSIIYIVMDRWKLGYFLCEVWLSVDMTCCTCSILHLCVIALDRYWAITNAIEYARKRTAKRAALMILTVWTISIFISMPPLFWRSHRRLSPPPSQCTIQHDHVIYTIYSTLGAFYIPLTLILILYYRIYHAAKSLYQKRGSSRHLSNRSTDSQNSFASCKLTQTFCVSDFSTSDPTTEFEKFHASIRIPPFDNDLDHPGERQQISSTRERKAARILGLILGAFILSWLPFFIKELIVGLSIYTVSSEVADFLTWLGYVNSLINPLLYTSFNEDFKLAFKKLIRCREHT
Chain of Voltage-gated inwardly rectifying potassium channel KCNH2 (Q12809 whole entry): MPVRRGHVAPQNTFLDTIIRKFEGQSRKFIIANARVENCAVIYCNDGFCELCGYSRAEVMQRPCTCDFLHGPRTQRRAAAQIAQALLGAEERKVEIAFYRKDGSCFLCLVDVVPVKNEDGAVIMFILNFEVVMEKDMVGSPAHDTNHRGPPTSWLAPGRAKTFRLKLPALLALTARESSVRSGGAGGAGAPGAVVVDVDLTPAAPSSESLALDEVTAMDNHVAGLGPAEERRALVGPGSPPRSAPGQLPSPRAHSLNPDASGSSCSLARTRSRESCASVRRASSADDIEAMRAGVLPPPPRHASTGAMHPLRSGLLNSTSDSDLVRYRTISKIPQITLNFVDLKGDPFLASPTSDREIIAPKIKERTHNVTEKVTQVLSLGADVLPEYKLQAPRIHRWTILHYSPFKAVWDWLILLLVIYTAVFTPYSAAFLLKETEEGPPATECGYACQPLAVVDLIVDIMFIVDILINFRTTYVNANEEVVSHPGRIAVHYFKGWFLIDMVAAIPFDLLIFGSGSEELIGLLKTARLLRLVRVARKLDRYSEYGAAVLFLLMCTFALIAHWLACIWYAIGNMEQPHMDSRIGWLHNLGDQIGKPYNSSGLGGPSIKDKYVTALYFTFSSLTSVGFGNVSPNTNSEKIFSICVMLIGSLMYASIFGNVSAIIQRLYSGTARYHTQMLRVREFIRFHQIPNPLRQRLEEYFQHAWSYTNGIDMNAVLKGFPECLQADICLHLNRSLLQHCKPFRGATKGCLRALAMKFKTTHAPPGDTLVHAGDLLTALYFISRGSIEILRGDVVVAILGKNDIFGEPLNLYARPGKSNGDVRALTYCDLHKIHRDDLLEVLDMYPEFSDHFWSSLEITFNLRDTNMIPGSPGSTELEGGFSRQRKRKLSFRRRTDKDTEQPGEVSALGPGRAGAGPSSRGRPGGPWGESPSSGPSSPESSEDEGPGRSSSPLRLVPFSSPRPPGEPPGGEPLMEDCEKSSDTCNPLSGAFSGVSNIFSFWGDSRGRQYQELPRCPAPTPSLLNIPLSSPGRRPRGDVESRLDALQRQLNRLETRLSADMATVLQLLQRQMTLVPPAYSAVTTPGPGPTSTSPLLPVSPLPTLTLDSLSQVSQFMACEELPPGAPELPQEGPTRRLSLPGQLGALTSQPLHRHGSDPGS

SMILES: Cc1ccccc1NC1=NC(N)=NC2(CCCCC2)N1
- inhibition [1]: 39.9%

SMILES: CCOC(=O)c1cccc(NC2=NC(N)=NC3(CCCCC3)N2)c1
- Ki [2]: 714 nM
- Ki [3]: 472 nM
- Ki [4]: 457 nM
- Ki [5]: 851 nM
- Ki [6]: 174 nM
- Ki [7]: > 10000 nM
- Ki [8]: 3590 nM
- inhibition [1]: 107%
- Ki [9]: > 10000 nM
- Ki [10]: 7.2 nM
- Ki [11]: 8590 nM
- Ki [12]: > 10000 nM

SMILES: NC1=NC2(CCCCC2)NC(Nc2cccc(C(=O)O)c2)=N1
- inhibition [1]: 4.4%

SMILES: CCOC(=O)c1cccc(N(C)C2=NC(N)=NC3(CCCCC3)N2)c1
- inhibition [1]: 50.4%

SMILES: Cc1ccc(NC2=NC(N)=NC3(CCCCC3)N2)cc1
- inhibition [1]: 50.2%

SMILES: CCOC(=O)c1cccc(NC2=NC(N(C)C)=NC3(CCCCC3)N2)c1
- Ki [2]: 116 nM
- Ki [3]: 516 nM
- Ki [4]: 595 nM
- Ki [5]: 1200 nM
- Ki [6]: 1540 nM
- Ki [7]: > 10000 nM
- Ki [8]: 4780 nM
- inhibition [1]: 91.8%
- Ki [9]: > 10000 nM
- Ki [10]: 38.5 nM
- Ki [11]: 3830 nM
- Ki [12]: 9650 nM

SMILES: NC1=NC2(CCCCC2)NC(Nc2cccc(Br)c2)=N1
- Ki [2]: 320 nM
- Ki [3]: 401 nM
- Ki [4]: 227 nM
- Ki [5]: 156 nM
- Activity [13]: Non-toxic
- inhibition in vivo at 30 mg/kg [14]: 63%
- Ki [6]: 211 nM
- Ki [7]: > 10000 nM
- Ki [8]: 3030 nM
- inhibition [1]: 97.4%
- Ki [9]: > 10000 nM
- Ki [10]: 6.2 nM
- IC50 [15]: > 1000 nM
- inhibition in vivo at 30 mg/kg [16]: 68%
- Ki [11]: 2900 nM
- Ki [12]: > 10000 nM

SMILES: CCCOC(=O)c1cccc(NC2=NC(N)=NC3(CCCCC3)N2)c1
- inhibition [1]: 110%

SMILES: CCNC(=O)c1cccc(NC2=NC(N)=NC3(CCCCC3)N2)c1
- Ki [2]: 6760 nM
- Ki [3]: 427 nM
- Ki [4]: 994 nM
- Ki [5]: 1900 nM
- Ki [6]: 1310 nM
- Ki [7]: > 10000 nM
- Ki [8]: 5910 nM
- inhibition [1]: 95.5%
- Ki [9]: > 10000 nM
- Ki [10]: 27.5 nM
- Ki [11]: > 10000 nM
- Ki [12]: > 10000 nM

SMILES: COc1cccc(NC2=NC(N)=NC3(CCCC3)N2)c1
- inhibition [1]: 63%

The next lines start with the values.

- inhibition [1]: 106%
SMILES: CCCC(=O)c1cccc(NC2=NC(N)=NC3(CCCCC3)N2)c1

- inhibition [1]: 20.7%
SMILES: COc1ccccc1NC1=NC(N)=NC2(CCCCC2)N1

- inhibition [1]: 4%
SMILES: NC1=NC2(CCCCC2)NC(Nc2cccc(C(=O)C3CC3)c2)=N1

- inhibition [1]: 84.6%
SMILES: COc1cccc(NC2=NC(N)=NC3(CCCCC3)N2)c1

- inhibition [1]: 57.1%
SMILES: NC1=NC2(CCCCC2)NC(Nc2ccc(Cl)cc2)=N1

- inhibition [1]: 108%
SMILES: CCOC(=O)c1cccc(NC2=NC(NC)=NC3(CCCCC3)N2)c1

- inhibition [1]: 17.6%
SMILES: CN(C)c1ccc(NC2=NC(N)=NC3(CCCCC3)N2)cc1

- Ki [2]: 660 nM
- Ki [3]: 2080 nM
- Ki [4]: 389 nM
- Ki [5]: 265 nM
- Ki [6]: 783 nM
- Ki [7]: > 10000 nM
- Ki [8]: 696 nM
- inhibition [1]: 75.9%
- Ki [9]: > 10000 nM
- Ki [10]: 20.5 nM
- Ki [11]: 2650 nM
- Ki [12]: 1530 nM
SMILES: CC1(C)N=C(N)N=C(Nc2cccc(Br)c2)N1

- inhibition [1]: 40.7%
SMILES: CCN(CC)C(=O)c1cccc(NC2=NC(N)=NC3(CCCCC3)N2)c1

— ChEMBL document CHEMBL3769382, “Structure-Based Discovery of Novel and Selective 5-Hydroxytryptamine 2B Receptor Antagonists for the Treatment of Irritable Bowel Syndrome” (J Med Chem, 2016)
